ChEMBL document CHEMBL3616437, “Thiazole compounds with activity against Cryptococcus gattii and Cryptococcus neoformans in vitro” (Eur J Med Chem, 2015)
Active and inactive are the calls of the source. The rule behind the calls is not given here.

Experiments:
Cryptococcus neoformans [1] = experiment: Ratio of compound MIC for Cryptococcus neoformans F10 in presence of fluconazole to compound MIC for Cryptococcus neoformans F10 in absence of fluconazole by checkerboard microtiter test; assay type: functional
Outline: (§1)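 Checkerboard microdilution: eight two-fold dilutions of test compound (0.11 to 15.6 µM) crossed with amphotericin B (0.025 to 3.9 µM, in DMSO) or fluconazole (0.48 to 62.5 µM, in water). Inoculum per CLSI M27-A3 in RPMI-MOPS pH 7.0, 1-5 x10^3 cells/mL. Growth 48 to 72 h. Effective MIC is the combination concentration giving complete inhibition. FICs derived from MICs in combination versus alone.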

[2] = test system: Cryptococcus gattii species complex; experiment: Ratio of compound MIC for Cryptococcus gattii 135L/03 in presence of fluconazole to compound MIC for Cryptococcus gattii 135L/03 in absence of fluconazole by checkerboard microtiter test; assay type: functional, Cryptococcus bacillisporus; outline: as §1
Cryptococcus neoformans [3] = experiment: Ratio of compound MIC for Cryptococcus neoformans WP in presence of amphotericin B to compound MIC for Cryptococcus neoformans WP in absence of amphotericin B by checkerboard microtiter test; assay type: functional; outline: as §1
Cryptococcus neoformans [4] = experiment: Ratio of compound MIC for Cryptococcus neoformans ATCC 28957 in presence of amphotericin B to compound MIC for Cryptococcus neoformans ATCC 28957 in absence of amphotericin B by checkerboard microtiter test; assay type: functional; outline: as §1
[5] = test system: Cryptococcus gattii species complex; experiment: Ratio of compound MIC for Cryptococcus gattii L27/01 in presence of fluconazole to compound MIC for Cryptococcus gattii L27/01 in absence of fluconazole by checkerboard microtiter test; assay type: functional, Cryptococcus bacillisporus; outline: as §1
Cryptococcus neoformans [6] = experiment: Ratio of compound MIC for Cryptococcus neoformans F10 in presence of amphotericin B to compound MIC for Cryptococcus neoformans F10 in absence of amphotericin B by checkerboard microtiter test; assay type: functional; outline: as §1
Cryptococcus neoformans [7] = experiment: Ratio of compound MIC for Cryptococcus neoformans 27JF in presence of fluconazole to compound MIC for Cryptococcus neoformans 27JF in absence of fluconazole by checkerboard microtiter test; assay type: functional; outline: as §1
[8] = test system: Cryptococcus gattii species complex; experiment: Ratio of compound MIC for Cryptococcus gattii 23/10993 in presence of fluconazole to compound MIC for Cryptococcus gattii 23/10993 in absence of fluconazole by checkerboard microtiter test; assay type: functional, Cryptococcus bacillisporus; outline: as §1
[9] = test system: Cryptococcus bacillisporus; experiment: Ratio of compound MIC for Cryptococcus gattii ATCC 32608 in presence of fluconazole to compound MIC for Cryptococcus gattii ATCC 32608 in absence of fluconazole by checkerboard microtiter test; assay type: functional; outline: as §1
[10] = test system: Cryptococcus gattii species complex; experiment: Ratio of compound MIC for Cryptococcus gattii L24/01 in presence of fluconazole to compound MIC for Cryptococcus gattii L24/01 in absence of fluconazole by checkerboard microtiter test; assay type: functional, Cryptococcus bacillisporus; outline: as §1
[11] = test system: Cryptococcus gattii species complex; experiment: Ratio of compound MIC for Cryptococcus gattii ICB181 in presence of fluconazole to compound MIC for Cryptococcus gattii ICB181 in absence of fluconazole by checkerboard microtiter test; assay type: functional, Cryptococcus bacillisporus; outline: as §1
Cryptococcus neoformans [12] = experiment: Ratio of compound MIC for Cryptococcus neoformans VM-MCMMPI in presence of fluconazole to compound MIC for Cryptococcus neoformans VM-MCMMPI in absence of fluconazole by checkerboard microtiter test; assay type: functional; outline: as §1
Cryptococcus neoformans [13] = experiment: Ratio of compound MIC for Cryptococcus neoformans 5396 in presence of fluconazole to compound MIC for Cryptococcus neoformans 5396 in absence of fluconazole by checkerboard microtiter test; assay type: functional; outline: as §1
Cryptococcus neoformans [14] = experiment: Ratio of compound MIC for Cryptococcus neoformans ATCC 62066 in presence of fluconazole to compound MIC for Cryptococcus neoformans ATCC 62066 in absence of fluconazole by checkerboard microtiter test; assay type: functional; outline: as §1
Cryptococcus neoformans [15] = experiment: Ratio of compound MIC for Cryptococcus neoformans 96806 in presence of fluconazole to compound MIC for Cryptococcus neoformans 96806 in absence of fluconazole by checkerboard microtiter test; assay type: functional; outline: as §1
Cryptococcus neoformans [16] = experiment: Ratio of compound MIC for Cryptococcus neoformans WP in presence of fluconazole to compound MIC for Cryptococcus neoformans WP in absence of fluconazole by checkerboard microtiter test; assay type: functional; outline: as §1
Cryptococcus neoformans [17] = experiment: Ratio of compound MIC for Cryptococcus neoformans ATCC 28957 in presence of fluconazole to compound MIC for Cryptococcus neoformans ATCC 28957 in absence of fluconazole by checkerboard microtiter test; assay type: functional; outline: as §1
[18] = test system: Cryptococcus gattii species complex; experiment: Antifungal activity against Cryptococcus gattii 196L/03 assessed as reduction in ergosterol content at MIC after 24 hrs by spectrophotometric analysis; assay type: functional, organism-based; conditions: Cryptococcus bacillisporus
Outline: (§2)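 Pellet washed and weighed, then saponified in 25% ethanolic KOH at 85°C for 1 h. Extracted with water and n-heptane, read at 282 and 230 nm. Ergosterol taken from a standard curve and expressed as % of growth control.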

Cryptococcus neoformans [19] = experiment: Ratio of compound MIC for Cryptococcus neoformans LMM820 in presence of amphotericin B to compound MIC for Cryptococcus neoformans LMM820 in absence of amphotericin B by checkerboard microtiter test; assay type: functional; outline: as §1
Cryptococcus neoformans [20] = experiment: Ratio of compound MIC for Cryptococcus neoformans LMM820 in presence of fluconazole to compound MIC for Cryptococcus neoformans LMM820 in absence of fluconazole by checkerboard microtiter test; assay type: functional; outline: as §1
[21] = test system: Cryptococcus gattii species complex; experiment: Antifungal activity against Cryptococcus gattii L27/01 assessed as reduction in ergosterol content at MIC after 24 hrs by spectrophotometric analysis; assay type: functional, organism-based; conditions: Cryptococcus bacillisporus; outline: as §2
[22] = Selectivity index, ratio of IC50 for African green monkey Vero cells to MIC for Cryptococcus gattii ATCC 24065; assay type: toxicity, cell-based
[23] = test system: Cryptococcus gattii species complex; experiment: Ratio of compound MIC for Cryptococcus gattii L24/01 in presence of amphotericin B to compound MIC for Cryptococcus gattii L24/01 in absence of amphotericin B by checkerboard microtiter test; assay type: functional, Cryptococcus bacillisporus; outline: as §1
Cryptococcus neoformans [24] = experiment: Ratio of compound MIC for Cryptococcus neoformans 96806 in presence of amphotericin B to compound MIC for Cryptococcus neoformans 96806 in absence of amphotericin B by checkerboard microtiter test; assay type: functional; outline: as §1
Cryptococcus neoformans [25] = experiment: Ratio of compound MIC for Cryptococcus neoformans VM-MCMMPI in presence of amphotericin B to compound MIC for Cryptococcus neoformans VM-MCMMPI in absence of amphotericin B by checkerboard microtiter test; assay type: functional; outline: as §1
Cryptococcus neoformans [26] = experiment: Ratio of compound MIC for Cryptococcus neoformans 28JF in presence of amphotericin B to compound MIC for Cryptococcus neoformans 28JF in absence of amphotericin B by checkerboard microtiter test; assay type: functional; outline: as §1
[27] = test system: Cryptococcus bacillisporus; experiment: Ratio of compound MIC for Cryptococcus gattii ATCC 32608 in presence of amphotericin B to compound MIC for Cryptococcus gattii ATCC 32608 in absence of amphotericin B by checkerboard microtiter test; assay type: functional; outline: as §1
Cryptococcus neoformans [28] = experiment: Ratio of compound MIC for Cryptococcus neoformans ATCC 24067 in presence of fluconazole to compound MIC for Cryptococcus neoformans ATCC 24067 in absence of fluconazole by checkerboard microtiter test; assay type: functional; outline: as §1
[29] = test system: Cryptococcus gattii species complex; experiment: Ratio of compound MIC for Cryptococcus gattii LMM818 in presence of amphotericin B to compound MIC for Cryptococcus gattii LMM818 in absence of amphotericin B by checkerboard microtiter test; assay type: functional, Cryptococcus bacillisporus; outline: as §1
Cryptococcus neoformans [30] = experiment: Ratio of compound MIC for Cryptococcus neoformans CN31 in presence of amphotericin B to compound MIC for Cryptococcus neoformans CN31 in absence of amphotericin B by checkerboard microtiter test; assay type: functional; outline: as §1
Cryptococcus neoformans [31] = experiment: Ratio of compound MIC for Cryptococcus neoformans ATCC 62066 in presence of amphotericin B to compound MIC for Cryptococcus neoformans ATCC 62066 in absence of amphotericin B by checkerboard microtiter test; assay type: functional; outline: as §1

Row | SMILES | fractional inhibitory concentration index (FICI) (Cryptococcus neoformans [1]) | fractional inhibitory concentration index (FICI) [2] | fractional inhibitory concentration index (FICI) (Cryptococcus neoformans [3]) | fractional inhibitory concentration index (FICI) (Cryptococcus neoformans [4]) | fractional inhibitory concentration index (FICI) [5] | fractional inhibitory concentration index (FICI) (Cryptococcus neoformans [6]) | fractional inhibitory concentration index (FICI) (Cryptococcus neoformans [7]) | fractional inhibitory concentration index (FICI) [8] | fractional inhibitory concentration index (FICI) [9] | fractional inhibitory concentration index (FICI) [10] | fractional inhibitory concentration index (FICI) [11] | fractional inhibitory concentration index (FICI) (Cryptococcus neoformans [12]) | fractional inhibitory concentration index (FICI) (Cryptococcus neoformans [13]) | fractional inhibitory concentration index (FICI) (Cryptococcus neoformans [14]) | fractional inhibitory concentration index (FICI) (Cryptococcus neoformans [15]) | fractional inhibitory concentration index (FICI) (Cryptococcus neoformans [16]) | fractional inhibitory concentration index (FICI) (Cryptococcus neoformans [17]) | fractional inhibitory concentration index (FICI) (Cryptococcus neoformans [19]) | fractional inhibitory concentration index (FICI) (Cryptococcus neoformans [20]) | fractional inhibitory concentration index (FICI) [23] | also measured
1 | COc1ccc(-c2csc(N/N=C(\C)CCO)n2)cc1 | 4.33 | 2.38 | 2.78 | 1.98 | 2.14 | 2.47 | 7.44 | 2.28 | 2.32 | 3.32 | 1.99 | 4.33 | 1.32 | 2.3 | 2.01 | 2.32 | 2.28 | 2.58 | 2.1 | 4.98 | Activity [18]: inactive; Activity [21]: inactive; selectivity ratio [22]: 222; fractional inhibitory concentration index (FICI) (Cryptococcus neoformans [24]): 2.78; fractional inhibitory concentration index (FICI) (Cryptococcus neoformans [25]): 1.58; fractional inhibitory concentration index (FICI) (Cryptococcus neoformans [26]): 2.58; fractional inhibitory concentration index (FICI) [27]: 3.14; fractional inhibitory concentration index (FICI) (Cryptococcus neoformans [28]): 1.92; fractional inhibitory concentration index (FICI) [29]: 4.98; fractional inhibitory concentration index (FICI) (Cryptococcus neoformans [30]): 4.98; fractional inhibitory concentration index (FICI) (Cryptococcus neoformans [31]): 2.58
2 | c1ccc(-c2csc(NN=C3CCCC3)n2)cc1 | 1.98 | 2.45 | 1.46 | 2.22 | 1.45 | 2.58 | 3.33 | 4.23 | 3.45 | 6.46 | 4.58 | 4.21 | 3.46 | 2.46 | 1.01 | 2.46 | 3.36 | 2.66 | 4.46 | 2.16 | fractional inhibitory concentration index (FICI) (Cryptococcus neoformans [24]): 2.46; fractional inhibitory concentration index (FICI) (Cryptococcus neoformans [25]): 2.66; fractional inhibitory concentration index (FICI) (Cryptococcus neoformans [26]): 2.46; fractional inhibitory concentration index (FICI) [27]: 1.7; fractional inhibitory concentration index (FICI) (Cryptococcus neoformans [28]): 4.46; fractional inhibitory concentration index (FICI) [29]: 2.58; fractional inhibitory concentration index (FICI) (Cryptococcus neoformans [30]): 2.66; fractional inhibitory concentration index (FICI) (Cryptococcus neoformans [31]): 3.06
3 | OC(Cn1cncn1)(Cn1cncn1)c1ccc(F)cc1F [FLUCONAZOLE] |  |  |  |  |  |  |  |  |  |  |  |  |  |  |  |  |  |  |  |  | Activity [18]: Active; Activity [21]: Active; selectivity ratio [22]: 7.87
4 | C(=N\Nc1nc(-c2ccccc2)cs1)/C1CCCCC1 | 4.47 | 2.47 | 2.41 | 1.09 | 4.23 | 2.62 | 6.8 | 1.47 | 1.72 | 2.47 | 2.58 | 4.47 | 2.4 | 2.04 | 1.76 | 2.47 | 4.47 | 4.3 | 4.24 | 4.87 | fractional inhibitory concentration index (FICI) (Cryptococcus neoformans [24]): 2.67; fractional inhibitory concentration index (FICI) (Cryptococcus neoformans [25]): 1.47; fractional inhibitory concentration index (FICI) (Cryptococcus neoformans [26]): 1.38; fractional inhibitory concentration index (FICI) [27]: 2.58; fractional inhibitory concentration index (FICI) (Cryptococcus neoformans [28]): 3.59; fractional inhibitory concentration index (FICI) [29]: 2.58; fractional inhibitory concentration index (FICI) (Cryptococcus neoformans [30]): 2.47; fractional inhibitory concentration index (FICI) (Cryptococcus neoformans [31]): 2.47
5 | C[C@@H]1[C@H](O)[C@@H](C)/C=C/C=C/C=C/C=C/C=C/C=C/C=C/[C@H](O[C@@H]2O[C@H](C)[C@@H](O)[C@H](N)[C@@H]2O)C[C@@H]2O[C@](O)(C[C@@H](O)C[C@@H](O)[C@H](O)CC[C@@H](O)C[C@@H](O)CC(=O)O[C@H]1C)C[C@H](O)[C@H]2C(=O)O [AMPHOTERICIN B] |  |  |  |  |  |  |  |  |  |  |  |  |  |  |  |  |  |  |  |  | Activity [18]: inactive; Activity [21]: inactive
6 | COc1ccc(-c2csc(N/N=C/C3CCCCC3)n2)cc1 | 2.46 | 2.71 | 1.46 | 2.07 | 1.18 | 1.46 | 4.59 | 2.46 | 4.38 | 6.79 | 4.46 | 4.46 | 3.48 | 3.58 | 1.01 | 2.21 | 2.51 | 2.78 | 4.59 | 2.38 | selectivity ratio [22]: 25.6; fractional inhibitory concentration index (FICI) (Cryptococcus neoformans [24]): 1.46; fractional inhibitory concentration index (FICI) (Cryptococcus neoformans [25]): 2.16; fractional inhibitory concentration index (FICI) (Cryptococcus neoformans [26]): 1.75; fractional inhibitory concentration index (FICI) [27]: 2.78; fractional inhibitory concentration index (FICI) (Cryptococcus neoformans [28]): 3.97; fractional inhibitory concentration index (FICI) [29]: 1.46; fractional inhibitory concentration index (FICI) (Cryptococcus neoformans [30]): 2.78; fractional inhibitory concentration index (FICI) (Cryptococcus neoformans [31]): 2.58
